Results published in ChEMBL document CHEMBL1134268, “Synthesis and biological evaluation of tropane-like 1-[2-[bis(4-fluorophenyl)methoxy]ethyl]-4-(3-phenylpropyl)piperazine (GBR 12909) analogues” (J Med Chem, 2001).

What was measured:
[1] = molecular target: Sodium-dependent serotonin transporter (Rattus norvegicus, UniProt P31652); assay: Binding affinity against serotonin transporter using [125]RTI-55
[2] = species on record: Rattus norvegicus; assay: Inhibition of 5-HT reuptake from whole rat brain minus cerebellum using [3H]5-HT
[3] = molecular target: Monoamine transporters; serotonin & dopamine (Rattus norvegicus) (UniProt P31652+P23977); assay: Ratio of binding affinity against Dopamine to that of serotonin transporter; assay type: protein assay
[4] = molecular target: T1, Muscarinic acetylcholine receptor M1 (Rattus norvegicus, UniProt P08482); assay: Binding affinity against Muscarinic receptor from rat brain membranes using [3H]pirenzepine
T1 sequence (P08482 whole entry): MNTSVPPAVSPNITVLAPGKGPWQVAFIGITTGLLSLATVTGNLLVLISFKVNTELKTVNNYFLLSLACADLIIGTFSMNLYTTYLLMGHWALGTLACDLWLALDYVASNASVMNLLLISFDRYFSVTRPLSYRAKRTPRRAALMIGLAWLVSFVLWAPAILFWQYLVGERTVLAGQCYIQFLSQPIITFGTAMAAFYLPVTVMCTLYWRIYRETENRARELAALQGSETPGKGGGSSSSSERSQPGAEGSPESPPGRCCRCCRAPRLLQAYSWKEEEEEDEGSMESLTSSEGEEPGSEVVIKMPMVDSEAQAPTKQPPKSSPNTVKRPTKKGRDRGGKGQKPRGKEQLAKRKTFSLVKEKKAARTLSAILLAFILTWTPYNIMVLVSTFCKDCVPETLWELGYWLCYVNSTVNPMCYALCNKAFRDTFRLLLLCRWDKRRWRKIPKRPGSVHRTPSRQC
In short: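 Male Sprague-Dawley rat brain P2 membranes (without cerebellum and brainstem), 300 μg protein, with 5 nM [3H]pirenzepine and 5 mM MgCl2 in 50 mM Tris-HCl pH 7.4, for 60 min at 37 °C. Nonspecific binding was defined with 10 μM QNB. Nine ligand concentrations (1 nM-10 μM or 10 nM-100 μM) were tested.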

[5] = species on record: Rattus norvegicus; assay: Inhibition of Dopamine reuptake from rat caudate using [3H]DA; assay type: functional
In short: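 Rat caudate synaptosomes were prepared by homogenization in ice-cold 10% sucrose, and the 1000g supernatant was used. Incubation was with 2 nM [3H]DA (final) in Krebs-phosphate buffer pH 7.4 containing ascorbic acid (1 mg/mL) and pargyline (50 μM), for 20 min at 25 °C. Nonspecific uptake was defined with 1 μM of a DAT inhibitor. Filtration was followed by counting of retained tritium.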

[6] = molecular target: Sodium-dependent dopamine transporter (Rattus norvegicus, UniProt P23977); assay: Binding affinity against Dopamine transporter using [125]RTI-55
Sequence of Sodium-dependent dopamine transporter (P23977 whole entry): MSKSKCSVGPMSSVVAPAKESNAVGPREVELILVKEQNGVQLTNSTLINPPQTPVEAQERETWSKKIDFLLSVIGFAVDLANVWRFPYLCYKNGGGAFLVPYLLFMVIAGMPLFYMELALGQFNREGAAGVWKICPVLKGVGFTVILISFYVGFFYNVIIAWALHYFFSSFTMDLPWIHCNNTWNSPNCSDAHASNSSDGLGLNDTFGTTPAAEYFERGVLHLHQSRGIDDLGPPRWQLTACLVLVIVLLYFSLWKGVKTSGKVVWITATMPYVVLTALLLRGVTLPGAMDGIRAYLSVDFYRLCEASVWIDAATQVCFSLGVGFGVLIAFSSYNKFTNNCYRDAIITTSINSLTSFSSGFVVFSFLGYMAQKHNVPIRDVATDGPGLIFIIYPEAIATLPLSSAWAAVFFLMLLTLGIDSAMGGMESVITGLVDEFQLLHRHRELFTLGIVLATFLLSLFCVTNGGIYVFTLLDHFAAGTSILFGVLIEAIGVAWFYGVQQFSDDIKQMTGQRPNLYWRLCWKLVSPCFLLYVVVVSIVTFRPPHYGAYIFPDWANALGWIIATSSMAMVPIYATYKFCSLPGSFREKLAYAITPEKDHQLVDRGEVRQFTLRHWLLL

Sequence of Monoamine transporters; serotonin & dopamine (Rattus norvegicus) (P23977 whole entry, looked up): as the sequence (P23977 whole entry) above
Sequence of Monoamine transporters; serotonin & dopamine (Rattus norvegicus) (P31652 whole entry, looked up): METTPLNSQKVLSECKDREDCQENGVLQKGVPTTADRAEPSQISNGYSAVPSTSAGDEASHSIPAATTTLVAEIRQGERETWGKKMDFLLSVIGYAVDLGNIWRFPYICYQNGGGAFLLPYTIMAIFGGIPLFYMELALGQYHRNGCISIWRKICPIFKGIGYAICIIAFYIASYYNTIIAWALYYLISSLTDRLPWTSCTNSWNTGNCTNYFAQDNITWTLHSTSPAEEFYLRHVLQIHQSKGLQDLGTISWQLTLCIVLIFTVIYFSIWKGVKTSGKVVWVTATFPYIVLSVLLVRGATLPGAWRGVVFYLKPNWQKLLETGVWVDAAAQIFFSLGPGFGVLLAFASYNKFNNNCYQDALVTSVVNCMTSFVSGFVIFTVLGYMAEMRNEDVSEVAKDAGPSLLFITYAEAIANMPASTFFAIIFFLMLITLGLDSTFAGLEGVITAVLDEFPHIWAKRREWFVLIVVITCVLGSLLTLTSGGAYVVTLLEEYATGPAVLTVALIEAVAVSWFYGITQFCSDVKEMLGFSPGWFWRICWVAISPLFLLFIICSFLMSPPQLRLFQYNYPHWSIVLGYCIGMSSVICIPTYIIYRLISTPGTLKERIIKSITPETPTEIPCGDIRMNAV
Sequence of Sodium-dependent serotonin transporter (P31652 whole entry): as the sequence (P31652 whole entry, looked up) above

Row | SMILES | Ki [1] [nM] | Ki [2] [nM] | Ratio [3] | Ki [4] [nM] | Ki [5] [nM] | Ki [6] [nM]
1 | c1ccc(CCCN2[C@@H]3CC[C@H]2C[C@@H](CCOC(c2ccccc2)c2ccccc2)C3)cc1 | 170 | 570 | 6 | 78 | 120 | 28000
2 | CN1C2CCC1CC(=CCOC(c1ccc(F)cc1)c1ccc(F)cc1)C2 | 3600 | 5000 | 189 | 200 | 35 | 19000
3 | CN1C2CCC1CC(=CC(=O)NC(c1ccccc1)c1ccccc1)C2 | 78000 | 60000 | 34 | 1700 | 880 | 2300
4 | CN1[C@@H]2CC[C@H]1C[C@@H](CC(=O)NC(c1ccccc1)c1ccccc1)C2 | 120000 | 100000 | 4 | 1200 | 7900 | 30000
5 | CN1C2CCC1CC(CC(=O)NC(c1ccc(F)cc1)c1ccc(F)cc1)C2 (stereo not drawn) | 69000 | 60000 | 20 | 1200 | 1800 | 3400
6 | c1ccc(CCCN2CCN(CCOC(c3ccccc3)c3ccccc3)CC2)cc1 |  | 290 |  |  | 3.7 | 
7 | CN1[C@@H]2CC[C@H]1C[C@@H](CCNC(c1ccc(F)cc1)c1ccc(F)cc1)C2 | 30000 | 7100 | 111 | 630 | 160 | 
8 | CN1C2CCC1CC(=CC(=O)NC(c1ccc(F)cc1)c1ccc(F)cc1)C2 | 19000 | 17000 | 38 | 2500 | 240 | 
9 | CN1C2CCC1CC(CCOC(c1ccc(F)cc1)c1ccc(F)cc1)C2 (stereo not drawn) | 4100 |  | 79 | 130 | 80 | 52000
10 | CN1C2CCC1CC(=CCOC(c1ccccc1)c1ccccc1)C2 | 8300 | 8100 | 64 | 94 | 190 | 
11 | CN1[C@@H]2CC[C@H]1C[C@@H](OC(c1ccccc1)c1ccccc1)C2 [BENZTROPINE] |  | 18500 |  |  | 130 | 
12 | Fc1ccc(C(OCCN2CCN(CCCc3ccccc3)CC2)c2ccc(F)cc2)cc1 [VANOXERINE] |  | 73 |  |  | 4.3 | 
13 | Fc1ccc(C(OCC[C@H]2C[C@H]3CC[C@@H](C2)N3CCCc2ccccc2)c2ccc(F)cc2)cc1 | 79 | 430 | 4 | 170 | 78 | 19000
14 | CN1C2CCC1CC(CCNC(c1ccccc1)c1ccccc1)C2 (stereo not drawn) | 43000 | 14000 | 11 | 340 | 1100 | 3800
15 | CN1[C@@H]2CC[C@H]1C[C@@H](CCOC(c1ccccc1)c1ccccc1)C2 | 15000 | 12000 | 54 | 56 | 260 | 
